{"data": "Measured values of several laboratories", "target": "MAP kinase-interacting serine/threonine-protein kinase 1 (MKNK1, Homo sapiens, UniProt Q9BUB5)", "note": "Each line is one published result; the experiments were not run side by side."}
{"SMILES": "Nc1ncc2c(n1)-c1c([nH]c3ccc(C#CC4CC4)cc13)CCCC2", "observed": "binding", "technique": "competition with immobilised ligand", "tested at": "1 µM", "remaining binding": "86%"}
{"SMILES": "CCN1CCN(Cc2ccc(C(=O)Nc3ccc(C)c(Oc4ccc5c(c4)CC(=O)N5)c3)cc2C(F)(F)F)CC1", "observed": "binding", "technique": "competition with immobilised ligand", "tested at": "1 µM", "remaining binding": "100%"}
{"SMILES": "COc1cc(-c2cn(C3CCc4c(F)cccc4N(CC(F)(F)F)C3=O)nn2)ccc1-n1cnc(C)c1 (stereo not shown)", "observed": "cell-free assay", "technique": "competition with immobilised ligand", "tested at": "1 µM", "remaining binding": "87%"}
{"SMILES": "COc1cnc(Nc2cccc(S(N)(=O)=O)c2)nc1N1CCN(c2ccccc2)C(=O)C1", "observed": "binding", "technique": "competition with immobilised ligand", "tested at": "1 µM", "remaining binding": "98%"}
{"SMILES": "Cc1cc(C)c(-n2ccn3nc(-c4cccnc4)cc23)cc1NC(=O)c1cc(C#N)cc(S(F)(F)(F)(F)F)c1", "observed": "cell-free assay", "technique": "competition with immobilised ligand", "tested at": "0.1 µM", "remaining binding": "83.8%"}
{"SMILES": "C[C@@H](c1ccc(-n2cnc3c(N)ncnc32)cc1)N1CCc2nn(C)c(Cc3ccccc3)c2C1=O", "observed": "binding", "technique": "competition with immobilised ligand", "tested at": "0.1 µM", "remaining binding": "58%"}
{"SMILES": "COc1ccnn2ncc(-c3ccnc(N(C)C)n3)c12", "observed": "binding", "tested at": "1 µM", "remaining binding": "95%"}
{"SMILES": "CC(=O)C1=C(C)N(c2cccc(C(F)(F)F)c2)C(=O)N[C@@H]1c1ccc(C#N)nc1", "observed": "cell-free assay", "technique": "competition with immobilised ligand", "tested at": "1 µM", "remaining binding": "100%"}
{"SMILES": "COc1ncc2cc3ccccc3nc2c1C#N", "observed": "cell-free assay", "technique": "competition with immobilised ligand", "tested at": "5 µM", "remaining binding": "96%"}
{"SMILES": "CN(c1ccnc(CNc2nc(Nc3ccc4c(c3)CC(=O)N4)ncc2C(F)(F)F)n1)S(C)(=O)=O", "observed": "cell-free assay", "technique": "competition with immobilised ligand", "tested at": "1 µM", "remaining binding": "45%"}
{"SMILES": "O=C(NCCCN1CCOCC1)c1ccc(Nc2ncc(Cl)c(-c3ccc(Cl)s3)n2)cc1", "observed": "binding", "technique": "competition with immobilised ligand", "tested at": "1 µM", "remaining binding": "84%"}
{"SMILES": "O=C(Nc1c[nH]nc1C(=O)NC1CCNCC1)c1cc(F)cc(F)c1", "observed": "binding", "technique": "competition with immobilised ligand", "tested at": "1 µM", "remaining binding": "100%"}
{"SMILES": "FC(F)(F)Oc1cccc(-c2cnc3ccc(-c4ccncc4)nn23)c1", "observed": "cell-free assay", "technique": "competition with immobilised ligand", "tested at": "5 µM", "remaining binding": "71%"}
{"SMILES": "NS(=O)(=O)c1cc(NC(=O)Cc2ccccc2)ccc1Oc1cccc(Cl)c1", "observed": "cell-free assay", "technique": "competition with immobilised ligand", "tested at": "1 µM", "remaining binding": "79%"}
{"SMILES": "O=C(c1ccc(Nc2ncc(Cl)c(-c3cc4ccccc4s3)n2)cc1)N1CCC(N2CCCC2)CC1", "observed": "binding", "technique": "competition with immobilised ligand", "tested at": "1 µM", "remaining binding": "24%"}
{"SMILES": "CN(C)c1nccc(-c2cnn3ncccc23)n1", "observed": "binding", "tested at": "1 µM", "remaining binding": "100%"}
{"SMILES": "CNC(=O)Nc1ccc2c(c1)[C@@]1(CC2)OC(=O)N(CC(=O)N(Cc2ccc(F)cc2)[C@@H](C)C(F)(F)F)C1=O", "observed": "cell-free assay", "technique": "competition with immobilised ligand", "tested at": "1 µM", "remaining binding": "94%"}
{"SMILES": "CN(C)c1nccc(-c2cnc3ncccn23)n1", "observed": "binding", "tested at": "1 µM", "remaining binding": "67%"}
{"SMILES": "Cc1nc(Cc2cccc(C(F)(F)F)c2)sc1-c1ccc(C(N)=O)nc1", "observed": "cell-free assay", "technique": "competition with immobilised ligand", "tested at": "1 µM", "remaining binding": "100%"}
{"SMILES": "C[C@H]1CCN(c2nccc(-c3cnn4ncccc34)n2)C1", "observed": "binding", "tested at": "1 µM", "remaining binding": "59%"}
{"SMILES": "O=C(c1ccc(Nc2ncc(Cl)c(-c3ccc(Cl)s3)n2)cc1)N1CCC(N2CCCC2)CC1", "observed": "binding", "technique": "competition with immobilised ligand", "tested at": "1 µM", "remaining binding": "45%"}
{"SMILES": "CN(c1nccc(-c2cnn3ncccc23)n1)C1CC1", "observed": "binding", "tested at": "1 µM", "remaining binding": "98%"}
{"SMILES": "C[C@@H]1CN(c2ccc3ncc(-c4ccc5[nH]nc(C6CC6)c5c4)n3n2)C[C@H](C)O1", "observed": "binding", "technique": "competition with immobilised ligand", "tested at": "0.5 µM", "remaining binding": "94%"}
{"SMILES": "CSc1cccnc1N1CCN(Cc2nc3ccccc3[nH]2)CC1", "observed": "cell-free assay", "technique": "competition with immobilised ligand", "tested at": "1 µM", "remaining binding": "98%"}
{"SMILES": "N[C@@H]1CCN(c2nccc(-c3cnn4ncccc34)n2)C1", "observed": "binding", "tested at": "1 µM", "remaining binding": "68%"}
